Measurements from different studies.
Protocols differ between the studies behind these lines. Converted amounts (≈) assume the structure as drawn.
Organism: Escherichia coli

Compound	test	system	setting	quantity	result
O=C(N[C@H](CO)[C@H](O)c1ccc([N+](=O)[O-])cc1)C(Cl)Cl	microbial growth	ATCC 8739, ATCC8739		MIC90	3.9 µg/mL (≈ 12.1 µM)
N=C(N)c1ccccc1OCc1cccc(COc2ccccc2C(=N)N)c1	microbial growth	BW25113		MIC	> 200 µg/mL
O=C(N/N=C/c1ccc([N+](=O)[O-])o1)c1ccc(O)cc1	microbial growth	ATCC35218		MIC90	0.98 µg/mL (≈ 3.56 µM)
CC(C)c1cccc(=O)c(O)c1	microbial growth, broth dilution	ATCC35218		MIC80	44.4 µM (≈ 7.29 µg/mL)
CC(C)Oc1c(NC(=O)c2ccc(NC(=O)[C@H](CC(N)=O)NC(=O)c3cccc(NC(=O)c4ccc(C#N)cc4)c3)cc2)ccc(C(=O)Nc2ccc(C(=O)O)cc2)c1O	microbial growth	DSM1116		MIC	> 64 µg/mL
Cc1ccc(S(=O)(=O)Oc2cccc3cccnc23)cc1	microbial growth, broth dilution	ATCC25922		IC50	133 µg/mL
O=C(O)c1cn(C2CC2)c2cc(N3CCNCC3)c(F)cc2c1=O	microbial growth, disc diffusion		100 µg/mL, 24 h	inhibition zone	17 mm
Cc1ccc(C(C)C)cc1OCc1cn(-c2ccc(Cl)cc2)nn1	microbial growth, broth dilution	ATCC25922		IC50	655 µg/mL
CCCC(=O)Oc1c(C)c(O)c(C(=O)/C=C/c2ccccc2)c(OC)c1C	microbial killing, broth dilution	ATCC25922		MBC	> 5000 µg/mL
N=C(N)c1cccc(OCc2ccc(COc3cccc(C(=N)N)c3)cc2)c1	microbial growth, broth dilution	W3110		MIC	> 200 µg/mL
COc1ccc(-n2cc(COc3cccc4cccnc34)nn2)cc1	microbial growth, broth dilution	ATCC25922		IC50	376 µg/mL
CC(C)CC1NC(=O)C(C(=O)NC(C(=O)NC2C(=O)N3C2SC(C)(C)C3C(=O)O)c2ccccc2)=C1O (stereo not drawn)	microbial growth, well diffusion	BW25113	200 µM	inhibition zone	9 mm
CCCCCC(=O)Oc1c(C)c(O)c(C(=O)/C=C/c2ccccc2)c(OC)c1C	microbial killing, broth dilution	ATCC25922		MBC	> 5000 µg/mL
O=c1cccccc1Sc1cccccc1=O	microbial growth, broth dilution	ATCC35218		MIC80	13.2 µM (≈ 3.2 µg/mL)
CC(C)Oc1c(NC(=O)c2ccc(NC(=O)[C@H](CC(N)=O)NC(=O)c3ccc(NC(=O)c4ccc(C#N)cc4)cc3)cc2)ccc(C(=O)N[C@@H]2CONC2=O)c1O	microbial growth	DSM1116		MIC	> 64 µg/mL
Cc1ccc(-n2cc(COc3cc(C(C)C)ccc3C)nn2)cc1	microbial growth, broth dilution	ATCC25922		IC50	289 µg/mL
CC1(C)S[C@@H]2[C@H](NC(=O)[C@H](N)c3ccc(O)cc3)C(=O)N2[C@H]1C(=O)O	microbial growth, disc diffusion	ATCC25922	250 µg/mL	inhibition zone	11.2 mm
COc1ccc(-c2nc3ccccc3n2Cc2ccccc2)cc1OC	microbial growth, broth dilution	ATCC25922		MIC	64 µg/mL (≈ 186 µM)
C[C@H]1NCc2cc(-c3ccc4c(=O)c(C(=O)O)cn(C5CC5)c4c3OC(F)F)ccc21	microbial growth, broth dilution			MIC50	≤ 0.03 µg/mL
Cc1ccc2nc(-c3ccc([N+](=O)[O-])cc3)n(Cc3ccccc3)c2c1	microbial growth, broth dilution	ATCC25922		MIC	64 µg/mL (≈ 186 µM)
CC(C)Oc1c(NC(=O)c2ccc(NC(=O)[C@H](CC(N)=O)NC(=O)c3ccc(NC(=O)C(C)Oc4ccc(C#N)cc4)cc3)cc2)ccc(C(=O)Nc2ccc(C(=O)O)cc2)c1O (stereo partly drawn)	microbial growth	DSM1116		MIC	0.06 µg/mL (≈ 0.0701 µM)
COc1c(N2C[C@@H]3CCCN[C@@H]3C2)c(F)cc2c(=O)c(C(=O)O)cn(C3CC3)c12	microbial growth	ATCC 8739, ATCC8739		MIC90	0.06 µg/mL (≈ 0.149 µM)
O=[N+]([O-])c1ccc(-n2cc(COc3cccc4cccnc34)nn2)cc1	microbial growth, broth dilution	ATCC25922		IC50	664 µg/mL

Compound	test	system	setting	quantity	result
COc1c(C)c(OS(=O)(=O)c2ccc3ccccc3c2)c(C)c(O)c1C(=O)/C=C/c1ccccc1	microbial killing, broth dilution	ATCC25922		MBC	> 5000 µg/mL
CC1(C)SC2C(NC(=O)C(NC(=O)C3=C(O)C4CCCN4C3=O)c3ccccc3)C(=O)N2C1C(=O)O (stereo not drawn)	microbial growth, well diffusion	BW25113	200 µM	inhibition zone	11 mm
C[C@H]1COc2c(N3CCN(C)CC3)c(F)cc3c(=O)c(C(=O)O)cn1c23	microbial growth	ATCC25922		MIC	0.04 µg/mL (≈ 0.111 µM)
N=C(N)c1ccc(OCc2ccccc2COc2ccc(C(=N)N)cc2)cc1	microbial growth, broth dilution	W3110		MIC	> 200 µg/mL
COc1ccc(-n2cc(COc3cc(C(C)C)ccc3C)nn2)cc1	microbial growth, broth dilution	ATCC25922		IC50	320 µg/mL
N=C(N)c1cccc(OCc2cccc(COc3cccc(C(=N)N)c3)c2)c1	microbial growth	BW25113		MIC	> 200 µg/mL
Fc1ccc(-c2nc3ccccc3[nH]2)cc1	microbial growth, broth dilution	ATCC25922		MIC	256 µg/mL (≈ 1210 µM)
Cc1sc(C)c(-c2ccc(O)c(O)c2)c1Br	microbial growth	AS19	10 h	IC50	10.8 µM
COc1cc(C=CC(=O)CC(c2ccc([N+](=O)[O-])cc2)n2ccnc2)ccc1O (stereo not drawn)	microbial growth, disc diffusion	ATCC25922	250 µg/mL	inhibition zone	7.67 mm
Clc1ccc(-c2nc3ccccc3n2Cc2ccccc2)cc1	microbial growth, broth dilution	ATCC25922		MIC	128 µg/mL (≈ 401 µM)
CCCCCCCCCCCCCC(O)CC(O)CO (stereo not drawn)	microbial growth, broth dilution	ATCC35218		IC50	> 200 µg/mL
COc1cc(C=CC(=O)CC(c2ccc(N(C)C)cc2)n2ccnc2)ccc1O (stereo not drawn)	microbial growth, disc diffusion	ATCC25922	500 µg/mL	inhibition zone	8.67 mm
N=C(N)c1ccc(OCc2ccc3ccc(COc4ccc(C(=N)N)cc4)cc3c2)cc1	microbial growth	BW25113	20 h	MIC	> 200 µg/mL
CN1CC(O)=C(C(=O)NC(C(=O)NC2C(=O)N3C2SC(C)(C)C3C(=O)O)c2ccccc2)C1=O (stereo not drawn)	microbial growth, well diffusion	BW25113	200 µM	inhibition zone	10.5 mm
Cc1c(NC(=O)CC2=NC(=O)CS2)c(=O)n(-c2ccccc2)n1C	microbial killing, broth dilution			MBC	0.5 µg/mL (≈ 1.45 µM)
CC(C)c1ccc(O)c(=O)cc1	microbial growth, broth dilution	ATCC35218		MIC80	58.1 µM (≈ 9.54 µg/mL)
Oc1cccc(-c2nc3ccccc3[nH]2)c1	microbial growth, broth dilution	ATCC25922		MIC	64 µg/mL (≈ 304 µM)
O=C1C=C(O)C(=O)c2ccccc21	microbial growth, broth dilution	ATCC25922		IC50	179 µg/mL
COc1c(C)c(OC)c2c(c1C)OC(c1ccccc1)CC2=O (stereo not drawn)	microbial killing, broth dilution	ATCC25922		MBC	> 5000 µg/mL
CC1(C)S[C@@H]2[C@H](NC(=O)[C@H](N)c3ccccc3)C(=O)N2[C@H]1C(=O)O	microbial growth, disc diffusion		50 µg/disc	inhibition zone	21 mm
COc1c(C)c(OC(C)=O)c(C)c(O)c1C(=O)/C=C/c1ccccc1	microbial killing, broth dilution	ATCC25922		MBC	> 5000 µg/mL
O=S(=O)(Oc1cccc2cccnc12)c1ccccc1	microbial growth, broth dilution	ATCC25922		IC50	277 µg/mL
